Results from different studies.
Compare with care: the assays were run in different laboratories.
PIK3CA E542K: Phosphatidylinositol 4,5-bisphosphate 3-kinase catalytic subunit alpha isoform (PIK3CA, Homo sapiens, UniProt P42336, E542K)
PIK3CA: Phosphatidylinositol 4,5-bisphosphate 3-kinase catalytic subunit alpha isoform (PIK3CA, Homo sapiens, UniProt P42336)
PIK3CA H1047L: Phosphatidylinositol 4,5-bisphosphate 3-kinase catalytic subunit alpha isoform (PIK3CA, Homo sapiens, UniProt P42336, H1047L)

Cc1ccc(C(=O)Nc2ccc(CN3CCN(C)CC3)c(C(F)(F)F)c2)cc1C#Cc1cnc2cccnn12
remaining activity (PIK3CA E542K; enzyme activity; inhibitor; 23.5 nM): 96%

CS(=O)(=O)Nc1cc(-c2ccc3ncnc(Nc4ccc(F)c(Cl)c4)c3c2)cnc1Cl
inhibition (PIK3CA; enzyme activity; inhibitor; FRET; 10 µM): 90 to 100%

CC(C)=CC(=O)CCCC(=O)N1CCN(c2nc(-c3cnc(N)nc3C(F)F)nc(N3CCOCC3)n2)CC1
kinact (PIK3CA; cell-free assay; TR-FRET): 2.6e-05 s⁻¹

COc1cccc2c(NCc3ccccc3)nc(-n3c(N)nc4ccccc43)nc12
inhibition (PIK3CA; target engagement in cells; inhibitor; chemoproteomics; 20 mM): 5.6%

CCOCCn1cc(C(=O)Nc2ccc(-n3nc(-c4cccnc4)cc3C(F)(F)F)cn2)ccc1=O
remaining binding (PIK3CA H1047L; cell-free assay; competition with immobilised ligand; 1 µM): 93%

CC(=O)Oc1ccc(-c2coc3c4c(c(CC=C(C)C)c(OC(C)=O)c3c2=O)OC(C)(C)C=C4)cc1OC(C)=O
remaining activity (PIK3CA E542K; enzyme activity; inhibitor; ADP detection; 10 µM): 46.1%

C=CC(=O)N(C)CCCCC(=O)N1CCN(c2nc(-c3cnc(N)nc3C(F)F)nc(N3CCOCC3)n2)CC1
kinact/KI (PIK3CA; cell-free assay; TR-FRET): 20300 M⁻¹ s⁻¹

CC1=C(C#N)[C@@H](c2ccc3[nH]nc(C)c3c2)C(C#N)=C(c2ccc(Cl)cc2)N1
remaining binding (Phosphatidylinositol 4,5-bisphosphate 3-kinase catalytic subunit alpha isoform (PIK3CA, Homo sapiens, UniProt P42336, C420R); cell-free assay; competition with immobilised ligand; 1 µM): 100%

C/C=C/C(=O)CCCCCC(=O)N1CCN(c2nc(-c3cnc(N)nc3C(F)F)nc(N3CCOCC3)n2)CC1
kinact (PIK3CA; cell-free assay; TR-FRET): 0.0153 s⁻¹

CCCOc1ccc([C@H]2[C@H](C(=O)O)[C@@H](c3ccc4c(c3)OCO4)CN2CC(=O)Nc2c(CC)cccc2CC)cc1
remaining binding (PIK3CA H1047L; cell-free assay; competition with immobilised ligand; 1 µM): 85%

C=CC(=O)N1CCC(C(=O)N(C)CCCC(=O)N2CCN(c3nc(-c4cnc(N)nc4C(F)F)nc(N4CCOCC4)n3)CC2)CC1
kinact/KI (PIK3CA; cell-free assay; TR-FRET): 33600 M⁻¹ s⁻¹

CC(=O)c1c(NS(C)(=O)=O)c2cc(-c3ccc(Cl)cc3)c(-c3ccc(Cl)cc3Cl)nc2n(C)c1=O
remaining binding (Phosphatidylinositol 4,5-bisphosphate 3-kinase catalytic subunit alpha isoform (PIK3CA, Homo sapiens, UniProt P42336, I800L); cell-free assay; competition with immobilised ligand; 1 µM): 64%

Cc1ccc(C(=O)NCc2ccsc2)cc1C#Cc1cn(C(C)C)c2ncnc(N)c12
activity vs control (Phosphatidylinositol 4,5-bisphosphate 3-kinase catalytic subunit alpha isoform, with p85 (PIK3CA, Homo sapiens, UniProt P42336); enzyme activity; inhibitor; 1 µM): 97%

CC(C)CCn1c(SCC(=O)Nc2ccccc2C(F)(F)F)nc2nccnc2c1=O
inhibition (PIK3CA; enzyme activity; inhibitor; 10 µM): < 20%

Nc1ncnc2occ(-c3ccc(NC(=O)Nc4cc(C(F)(F)F)ccc4F)cc3)c12
remaining signal (Phosphatidylinositol 4,5-bisphosphate 3-kinase catalytic subunit alpha isoform (PIK3CA, Homo sapiens, UniProt P42336, M1043I); cell-free assay; inhibitor; 20 µM): 100%

CN1CCN(c2cnc3c(C4CCN(C(=O)c5ccc(OC(F)(F)F)cc5N)CC4)ncnc3c2)CC1
remaining binding (Phosphatidylinositol 4,5-bisphosphate 3-kinase catalytic subunit alpha isoform (PIK3CA, Homo sapiens, UniProt P42336, H1047Y); cell-free assay; competition with immobilised ligand; 1 µM): 92%

C=CC(=O)NCCCCC(=O)N1CCN(c2nc(-c3cnc(N)nc3C(F)F)nc(N3CCOCC3)n2)CC1
kinact (PIK3CA; ligand displacement; TR-FRET): 9.6e-05 s⁻¹
